These results are taken from paper PMC3529916 (Bioorganic & medicinal chemistry, 2012).

Entries after “also recorded” stand apart in the source; their conditions may differ.

One data set deals with α3β3γ2 GABAA receptors (Rattus norvegicus, UniProt P18508+P20236). As to the kind of experiment: Two-electrode voltage clamp, stimulation of GABA EC3 currents in Xenopus oocytes. The data set is classed as cell-based. Conditions: dose-response curves. In a few lines: (§1)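 Xenopus oocytes were injected with rat β3 and γ2 cDNAs plus α1, α2, α3 or α5. Follicle layers were removed 36 h later. Two-electrode voltage clamp was done at −60 mV and room temperature in XR buffer (pH 7.4, 5 mM HEPES). Test compound (0.1% DMSO final) was preapplied for 30 s, then coapplied with EC3 GABA until peak, with washes of up to 15 min. Curves were fitted to a four-parameter logistic.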
Chain of α3β3γ2 GABAA receptors (P20236 29-493): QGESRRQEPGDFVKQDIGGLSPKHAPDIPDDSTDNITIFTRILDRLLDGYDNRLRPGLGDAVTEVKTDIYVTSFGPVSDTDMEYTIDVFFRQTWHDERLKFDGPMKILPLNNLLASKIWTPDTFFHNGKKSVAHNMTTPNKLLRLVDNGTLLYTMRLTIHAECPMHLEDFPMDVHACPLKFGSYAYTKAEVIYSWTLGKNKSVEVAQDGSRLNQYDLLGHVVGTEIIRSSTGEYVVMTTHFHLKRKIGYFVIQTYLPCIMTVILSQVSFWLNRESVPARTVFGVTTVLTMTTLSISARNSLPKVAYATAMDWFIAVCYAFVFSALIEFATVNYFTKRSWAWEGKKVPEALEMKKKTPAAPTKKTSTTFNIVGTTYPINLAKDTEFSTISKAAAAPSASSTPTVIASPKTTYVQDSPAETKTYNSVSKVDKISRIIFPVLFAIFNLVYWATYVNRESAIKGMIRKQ
Chain of α3β3γ2 GABAA receptors (P63079 26-473 partner): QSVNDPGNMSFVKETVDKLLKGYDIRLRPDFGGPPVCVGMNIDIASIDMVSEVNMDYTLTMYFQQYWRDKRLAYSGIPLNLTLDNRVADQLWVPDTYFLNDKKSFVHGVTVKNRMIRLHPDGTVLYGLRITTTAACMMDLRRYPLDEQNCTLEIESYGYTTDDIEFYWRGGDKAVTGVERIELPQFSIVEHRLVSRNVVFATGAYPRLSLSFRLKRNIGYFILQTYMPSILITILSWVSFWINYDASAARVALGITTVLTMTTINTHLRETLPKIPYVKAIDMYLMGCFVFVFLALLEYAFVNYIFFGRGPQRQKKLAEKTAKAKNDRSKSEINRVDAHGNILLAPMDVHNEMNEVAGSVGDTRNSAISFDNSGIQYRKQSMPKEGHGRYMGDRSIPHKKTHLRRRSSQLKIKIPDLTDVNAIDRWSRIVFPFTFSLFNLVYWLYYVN
Chain of α3β3γ2 GABAA receptors (P18508 39-466): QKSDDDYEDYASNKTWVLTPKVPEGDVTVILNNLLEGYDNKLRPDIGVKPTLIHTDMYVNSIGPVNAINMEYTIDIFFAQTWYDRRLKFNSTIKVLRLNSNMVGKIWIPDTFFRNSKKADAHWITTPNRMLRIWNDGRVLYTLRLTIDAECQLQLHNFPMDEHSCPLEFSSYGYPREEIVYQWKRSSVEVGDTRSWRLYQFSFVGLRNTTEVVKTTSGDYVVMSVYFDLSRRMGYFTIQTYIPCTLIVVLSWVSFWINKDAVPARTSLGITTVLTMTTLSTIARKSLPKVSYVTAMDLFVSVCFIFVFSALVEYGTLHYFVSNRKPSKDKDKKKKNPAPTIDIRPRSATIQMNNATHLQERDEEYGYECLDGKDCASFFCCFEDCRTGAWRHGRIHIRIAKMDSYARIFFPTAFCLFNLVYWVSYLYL
In general terms: Two-electrode voltage clamp holds a large cell at a set potential and records current.

Data set [1] is described as follows: Metabolic stability using pooled human liver microsomes. The data set is classed as in vitro ADME. Conditions: 1 and 10 μM, up to 60 min. Background: Liver microsomes are vesicles of endoplasmic reticulum, rich in cytochrome P450 enzymes.
In data set [2] the test system is anxiety. Conditions: cited from earlier work; for Anti-conflict effect / Effect on non-suppressed responding / response rates: dose range 0.1 to 10 mg/kg.
Data set [3] concerns neuropathic and inflammatory pain. Conditions: cited from earlier work.
Data set [4] deals with anxiety. Put plainly: Light/dark cycle test. It is filed as in vivo, mouse.
The next data set concerns locomotor activity. As to the kind of experiment: Locomotor activity test. It is filed as in vivo, mouse.
For data set [5] the following is noted: ref Mithridion, unpublished results; cited from earlier work.
For data set [6] the following is noted: via hepatic enzymes; ref unpublished results; cited from earlier work.
The conditions of data set [7]: cited from earlier work.
For data set [8] the following is noted: ref Bristol-Myers Squibb, unpublished results of Phase I trials; cited from earlier work.
Another data set addresses α5β3γ2 GABAA receptors (Rattus norvegicus, UniProt P18508+P19969). Put plainly: Two-electrode voltage clamp, stimulation of GABA EC3 currents in Xenopus oocytes. The data set is classed as cell-based. In a few lines:
as §1

The next data set concerns the target α1β3γ2 GABAA receptors (Rattus norvegicus, UniProt P18508+P62813). The data set is described as above. It is filed as cell-based. The gist of the method:
as §1

The target of a further data set is α2β3γ2 GABAA receptors (Rattus norvegicus, UniProt P18508+P23576). The description is as above. It is filed as cell-based. Conditions: 100 nM. The gist of the method:
as §1

Where [9] appears, read: positive control, 3 mg/kg, i.p.

Chain of α1β3γ2 GABAA receptors (P62813 28-455): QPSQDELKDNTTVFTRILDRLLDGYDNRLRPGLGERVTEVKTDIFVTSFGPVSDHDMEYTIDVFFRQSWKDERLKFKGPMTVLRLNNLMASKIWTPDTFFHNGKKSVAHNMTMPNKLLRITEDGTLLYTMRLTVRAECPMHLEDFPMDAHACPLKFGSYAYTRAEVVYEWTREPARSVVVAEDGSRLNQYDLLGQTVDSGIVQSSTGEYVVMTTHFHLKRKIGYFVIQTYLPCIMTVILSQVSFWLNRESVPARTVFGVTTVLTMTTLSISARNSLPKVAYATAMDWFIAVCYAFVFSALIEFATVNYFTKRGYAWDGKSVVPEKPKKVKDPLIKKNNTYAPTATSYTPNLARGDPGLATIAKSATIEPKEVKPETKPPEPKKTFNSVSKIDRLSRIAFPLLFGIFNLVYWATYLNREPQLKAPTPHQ
Chain of α1β3γ2 GABAA receptors (P63079 26-473 partner): as the sequence (P63079 26-473 partner) above
Chain of α1β3γ2 GABAA receptors (P18508 39-466): as the sequence (P18508 39-466) above
Chain of α5β3γ2 GABAA receptors (P19969 32-464 limits assumed): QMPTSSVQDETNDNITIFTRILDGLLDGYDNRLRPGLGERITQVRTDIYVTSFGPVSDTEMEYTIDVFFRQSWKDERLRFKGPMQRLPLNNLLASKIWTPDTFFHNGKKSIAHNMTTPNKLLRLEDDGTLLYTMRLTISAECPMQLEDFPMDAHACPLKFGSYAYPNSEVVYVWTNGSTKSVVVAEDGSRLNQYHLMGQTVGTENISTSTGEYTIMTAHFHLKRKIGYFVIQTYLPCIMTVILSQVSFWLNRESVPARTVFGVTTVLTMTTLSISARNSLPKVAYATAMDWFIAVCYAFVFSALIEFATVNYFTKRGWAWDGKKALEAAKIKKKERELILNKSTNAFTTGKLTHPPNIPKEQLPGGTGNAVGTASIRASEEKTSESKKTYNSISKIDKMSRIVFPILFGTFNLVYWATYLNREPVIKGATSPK
Chain of α5β3γ2 GABAA receptors (P63079 26-473 partner): as the sequence (P63079 26-473 partner) above
Chain of α5β3γ2 GABAA receptors (P18508 39-466): as the sequence (P18508 39-466) above
Chain of α2β3γ2 GABAA receptors (P23576 29-451): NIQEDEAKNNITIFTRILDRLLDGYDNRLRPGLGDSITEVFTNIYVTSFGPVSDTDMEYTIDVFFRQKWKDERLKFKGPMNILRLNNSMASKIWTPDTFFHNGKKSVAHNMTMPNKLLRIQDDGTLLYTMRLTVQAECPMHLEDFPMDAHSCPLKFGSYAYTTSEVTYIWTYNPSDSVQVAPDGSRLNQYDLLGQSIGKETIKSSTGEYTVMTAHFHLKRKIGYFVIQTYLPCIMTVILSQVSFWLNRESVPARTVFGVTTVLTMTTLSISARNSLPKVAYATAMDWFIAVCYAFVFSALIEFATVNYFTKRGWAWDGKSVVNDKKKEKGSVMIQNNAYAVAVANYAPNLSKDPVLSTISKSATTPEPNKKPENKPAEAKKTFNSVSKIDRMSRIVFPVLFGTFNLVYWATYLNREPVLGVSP
Chain of α2β3γ2 GABAA receptors (P63079 26-473 partner): as the sequence (P63079 26-473 partner) above
Chain of α2β3γ2 GABAA receptors (P18508 39-466): as the sequence (P18508 39-466) above

With `C#Cc1ccc2c(c1)C(c1ccccn1)=NCc1c(C(=O)NC)ncn1-2` [compound 7, 8-Ethynyl-N-methyl-6-(pyridine-2-yl)-4H-benzo-[f]-imidazo-[1,5-a]-[1,4]-diazepine-3-carboxamide], the “Relative potency, in words” value at α3β3γ2 GABAA receptors is “relatively less potent than 8”. Besides, the “Metabolic stability on human liver microsomes, in words” value (“Metabolic stability” for short) in data set [1] is recorded as “much more stable on human liver microsomes than 1”.
For `C#Cc1ccc2c(c1)C(c1ccccn1)=NCc1c(C(=O)OCC)ncn1-2` [compound 2], in the data set on anxiety [2], the “Side effects, in words” value was “lacked sedative, ataxic, muscle relaxant and amnestic side effects”; the Anti-conflict effect result was “anti-conflict effect”; the “Effect on non-suppressed responding / response rates” value is reported as “without producing diazepam-like alterations”. Also, the “Tolerance development (analgesic activity, chronic versus acute treatment)” value in data set [3] (9-day chronic treatment period) was “no loss of analgesic activity”. For the same molecule, the “Sedation and motor impairment” value in [3] (at doses producing maximal antihyperalgesia) was “devoid of sedation and motor impairment”. Also, in data set [1], the “Metabolic stability” value is given as “minimal metabolism”.
Consider `CN1C(=O)CN=C(c2ccccc2)c2cc(Cl)ccc21` [Diazepam, reference compound], for which the “Anxiolytic activity (time spent in the lighted area vs vehicle)” value in the data set with anxiety [4] (setting [9]) was “significantly anxiolytic”. In the data set on locomotor activity (setting [9]), the “Locomotor activity vs vehicle” value is given as “significantly reduced locomotor activity”.
In the case of `C#Cc1ccc2c(c1)C(c1ccccc1F)=NCc1c(C(=O)NC)ncn1-2` [compound 8, 8-Ethynyl-N-methyl-6-(2-fluorophenyl)-4H-benzo-[f]-imidazo-[1,5-a]-[1,4]-diazepine-3-carboxamide], the “Metabolic stability” value in data set [1] is “significantly more stable than the corresponding ethyl ester analog 3”.
Take `C#Cc1ccc2c(c1)C(c1ccccc1)=NCc1c(-c3nc(C(C)C)no3)ncn1-2` [compound 11]: the “Anxiolytic activity (time spent in the lighted area vs vehicle)” value in the data set on anxiety [4] (10 and 100 mg/kg) was “significant anxiolytic activity”. Besides, in data set [1], the “Metabolic stability” value is “significantly more stable than 1 and 2 respectively; also recorded: much more stable on human liver microsomes than 1”. In the data set on locomotor activity (10 and 100 mg/kg), the “Locomotor activity vs vehicle” value was “significantly increased locomotor activity” and the “Sedation / ataxia, in words” value was “devoid of sedative properties; also recorded: no effects from either ataxia or sedation; also recorded: no sedative properties”.
Regarding `C#Cc1ccc2c(c1)C(c1ccccc1)=NCc1c(C(=O)OCC)ncn1-2` [compound 1], in the data set with anxiety [2], the “Side effects, in words” value is “lacked sedative, ataxic, muscle relaxant and amnestic side effects”; the Anti-conflict effect entry is “anti-conflict effect”; the “Effect on non-suppressed responding / response rates” value is reported as “without producing diazepam-like alterations”. For the same molecule, in data set [5], the “Stability in human tissues, in words” value was “stable in human blood, plasma, brain and kidney”. In addition, the “Metabolic transformation in human liver, in words” value in [6] is “largely transformed into the inactive metabolite XHe-II-053-acid (4)”. Also, in data set [7], the “Preclinical safety and efficacy, in words” value was “safe and effective”. Further, in [8], the Safety in humans entry is “safe in humans”.
For `C#Cc1ccc2c(c1)C(c1ccccc1)=NCc1c(C(=O)NC)ncn1-2` [compound 6, 8-Ethynyl-N-methyl-6-phenyl-4H-benzo-[f]-imidazo-[1,5-a]-[1,4]-diazepine-3-carboxamide], the “Efficacy, in words” value at α5β3γ2 GABAA receptors (100 nM) is listed as “very weak agonistic effects”; at α5β3γ2 GABAA receptors (higher concentration) it was “antagonist”; on α1β3γ2 GABAA receptors (100 nM), “very weak agonistic effects”; at α1β3γ2 GABAA receptors (higher concentration), “antagonist”; at α2β3γ2 GABAA receptors, “very weak agonistic effects”. Further, the “Metabolic stability” value in [1] is listed as “decreased rate of metabolism; also recorded: much more stable on human liver microsomes than 1”.
As for `C#Cc1ccc2c(c1)C(c1ccccn1)=NCc1c(-c3nc(C(C)C)no3)ncn1-2` [compound 12, 5-(8-Ethynyl-6-(pyridin-2-yl)-4H-benzo-[f]-imidazo-[1,5-a]-[1,4]-diazepine-3-yl)-3-isopropyl-1,2,4-oxadiazole], the “Relative potency, in words” value on α3β3γ2 GABAA receptors is “far less potent than 6 and 11”. The “Metabolic stability” value in data set [1] is “significantly more stable than 1 and 2 respectively”.
Regarding `C#Cc1ccc2c(c1)C(c1ccccn1)=NCc1c(C(=O)O)ncn1-2` [compound 5], the “Metabolic stability” value in data set [1] was “did not exhibit any metabolism”.
As to `C#Cc1ccc2c(c1)C(c1ccccc1F)=NCc1c(C(=O)OCC)ncn1-2` [compound 3], in the data set on anxiety [2], the Anti-conflict effect result is listed as “robust anti-conflict effect” and the “Effect on non-suppressed responding / response rates” value was “some reduction in response rates at the highest dose tested”. In data set [1], the “Metabolic stability” value was “underwent biotransformation almost quantitatively; also recorded: not very stable”.
Regarding `C#Cc1ccc2c(c1)C(c1ccccc1)=NCc1c(C(=O)O)ncn1-2` [compound 4], in data set [1], the “Metabolic stability” value is “did not exhibit any metabolism”.
